Assay results published in ChEMBL document CHEMBL2086372 (ACS Med Chem Lett, 2012).
Calls of active or inactive are those of the source. The rule behind the calls is not given here.

Tests used:
Mus musculus [1] = assay: Effect on morphine-dependence in CD1 mouse assessed as decrease in naloxone-precipitated forepaw tremors at 0.05 mg/kg, ip administered acutely 15 mins prior to naloxone challenge relative to vehicle-treated control; type: functional, organism-based; parameters: dose 0.05 mg/kg
Method in brief: (§1)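 Expression of morphine dependence in mice, tested with a single acute ip dose (racemate 0.05 mg/kg, enantiomers 0.025 mg/kg). Withdrawal was precipitated by naloxone in control and morphine-treated mice. Scored signs were jumping frequency and somatic signs (rearing, forepaw tremors, teeth chatter). Groups were compared with vehicle and with the morphine group.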

[2] = molecular target: T1, 5-hydroxytryptamine receptor 1A (Homo sapiens, UniProt P08908); assay: Displacement of [3H]8-OH-DPAT from human 5HT1A receptor expressed in HeLa cells after 30 mins; type: cell-based
T1 sequence (P08908 whole entry): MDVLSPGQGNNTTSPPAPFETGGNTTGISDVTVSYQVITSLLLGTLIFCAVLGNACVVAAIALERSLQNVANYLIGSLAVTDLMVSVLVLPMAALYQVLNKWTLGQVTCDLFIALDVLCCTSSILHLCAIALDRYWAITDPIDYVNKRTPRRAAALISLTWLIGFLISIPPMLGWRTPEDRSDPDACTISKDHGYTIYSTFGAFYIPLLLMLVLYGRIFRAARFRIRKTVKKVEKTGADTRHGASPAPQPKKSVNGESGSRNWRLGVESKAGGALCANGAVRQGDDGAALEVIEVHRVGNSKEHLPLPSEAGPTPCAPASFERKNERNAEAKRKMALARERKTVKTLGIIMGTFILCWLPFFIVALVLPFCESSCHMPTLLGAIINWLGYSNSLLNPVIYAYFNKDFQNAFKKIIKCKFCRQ
Method in brief: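 pKi is derived from displacement of [3H]-8-OH-DPAT binding at human cloned 5-HT1A receptor. Values are means ± SEMs of 3–6 separate experiments.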

Mus musculus [3] = assay: Effect on morphine-dependence in CD1 mouse assessed as decrease in naloxone-precipitated rearing at 0.05 mg/kg, ip administered acutely 15 mins prior to naloxone challenge relative to vehicle-treated control; type: functional, organism-based; parameters: dose 0.05 mg/kg; method in brief: as §1
Mus musculus [4] = assay: Effect on morphine-dependence in CD1 mouse assessed as decrease in naloxone-precipitated jumping at 0.05 mg/kg, ip administered acutely 15 mins prior to naloxone challenge relative to vehicle-treated control; type: functional, organism-based; parameters: dose 0.05 mg/kg; method in brief: as §1
Mus musculus [5] = assay: Effect on morphine-dependence in CD1 mouse assessed as decrease in naloxone-precipitated teeth chatter at 0.05 mg/kg, ip administered acutely 15 mins prior to naloxone challenge relative to vehicle-treated control; type: functional, organism-based; parameters: dose 0.05 mg/kg; method in brief: as §1
Mus musculus [6] = assay: Effect on morphine-dependence in CD1 mouse assessed as decrease in naloxone-precipitated teeth chatter at 0.05 mg/kg, ip administered chronically 15 mins prior to each morphine challenge relative to vehicle-treated control; type: functional, organism-based; parameters: dose 0.05 mg/kg
Method in brief: as §1, with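 “Acquisition” for “Expression”, “repeated” for “a single acute”, “dosing” for “dose”, “naloxone.” for “naloxone in control and morphine-treated mice.”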

Mus musculus [7] = assay: Antidepressant activity in CD1 mouse assessed as decrease in immobility time at 0.05 mg/kg, ip after 15 mins by forced swim test relative to vehicle-treated control; type: functional, organism-based; parameters: dose 0.05 mg/kg
Method in brief: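 Mouse forced swimming test with immobility time as the read-out. Single ip doses were 0.012, 0.025, 0.05, 0.2 or 0.5 mg/kg, with fluoxetine 20 mg/kg ip as reference. Results are compared against vehicle-treated mice and given as means ± SEMs of 8–9 animals.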

[8] = Aqueous solubility of the compound after 1 hr at pH 7.4; type: physicochemical; conditions: buffer, pH 7.4, 1 h
Mus musculus [9] = assay: Effect on morphine-dependence in CD1 mouse assessed as decrease in naloxone-precipitated jumping at 0.05 mg/kg, ip administered chronically 15 mins prior to each morphine challenge relative to vehicle-treated control; type: functional, organism-based; parameters: dose 0.05 mg/kg
Method in brief: as §1, with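 “Acquisition” for “Expression”, “repeated” for “a single acute”, “dosing” for “dose”, “naloxone.” for “naloxone in control and morphine-treated mice.”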

Mus musculus [10] = assay: Effect on morphine-dependence in CD1 mouse assessed as decrease in naloxone-precipitated forepaw tremors at 0.05 mg/kg, ip administered chronically 15 mins prior to each morphine challenge relative to vehicle-treated control; type: functional, organism-based; parameters: dose 0.05 mg/kg
Method in brief: as §1, with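 “Acquisition” for “Expression”, “repeated” for “a single acute”, “dosing” for “dose”, “naloxone.” for “naloxone in control and morphine-treated mice.”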

Mus musculus [11] = assay: Effect on morphine-dependence in CD1 mouse assessed as decrease in naloxone-precipitated rearing at 0.05 mg/kg, ip administered chronically 15 mins prior to each morphine challenge relative to vehicle-treated control; type: functional, organism-based; parameters: dose 0.05 mg/kg
Method in brief: as §1, with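 “Acquisition” for “Expression”, “repeated” for “a single acute”, “dosing” for “dose”, “naloxone.” for “naloxone in control and morphine-treated mice.”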

[12] = molecular target: T2, Alpha-2C adrenergic receptor (Homo sapiens) (UniProt P18825); assay: Agonist activity at human alpha2C adrenoceptor expressed in CHO cells assessed as extracellular acidification measured after 4 mins by cytosensor microphysiometric analysis relative to control; type: functional, cell-based
T2 sequence (whole entry): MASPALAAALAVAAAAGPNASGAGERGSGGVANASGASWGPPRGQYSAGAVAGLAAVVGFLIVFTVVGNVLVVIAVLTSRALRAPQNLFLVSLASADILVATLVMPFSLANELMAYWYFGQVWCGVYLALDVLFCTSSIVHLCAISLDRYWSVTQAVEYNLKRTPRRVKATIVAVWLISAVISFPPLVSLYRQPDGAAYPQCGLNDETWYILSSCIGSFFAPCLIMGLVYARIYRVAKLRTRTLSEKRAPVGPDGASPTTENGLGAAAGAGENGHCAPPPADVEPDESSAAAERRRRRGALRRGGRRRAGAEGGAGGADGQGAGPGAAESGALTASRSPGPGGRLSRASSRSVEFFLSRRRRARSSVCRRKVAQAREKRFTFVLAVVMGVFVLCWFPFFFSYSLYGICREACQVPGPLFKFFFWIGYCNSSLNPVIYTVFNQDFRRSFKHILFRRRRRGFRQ
Method in brief: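 Binding and functional assays run on CHO cells expressing recombinant human α2-AR subtypes. Functional read-outs are agonist potency (pEC50) with intrinsic activity (ia), or antagonist pKb. Affinity is reported as pKi. Values are means ± SEMs of 3–6 separate experiments.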

[13] = Permeability of the compound at 10 uM after 4 hrs by PAMPA assay; type: ADME

With `CC(Oc1ccccc1CC1CC1)C1=NCCN1` (racemic) [CYCLOMETHYLINE] the Activity (Mus musculus [1]) was “Active”, the Ki [2] was 10.5 nM and the Activity (Mus musculus [3]) was “Active”. The Activity (Mus musculus [4]) was “Active”, the Activity (Mus musculus [5]) was “Active” and the Activity (Mus musculus [6]) was “Active”. The Activity (Mus musculus [7]) was “Active”, the solubility [8] was “soluble” and the Activity (Mus musculus [9]) was “Active”. The Activity (Mus musculus [10]) was “Active”, the Activity (Mus musculus [11]) was “Active” and the Intrinsic activity [12] was 0.8. The permeability [13] was “permeable”.
